Series [1] relates to Raji. Put plainly: Inhibition of 12-O-tetradecanoylphorbol-13-acetate-induced EBV-early antigen activation in human Raji cells assessed as EA induction at 0.32 nmol relative to 12-O-tetradecanoylphorbol-13-acetate. The arrangement: scale not given: the % may be the effect or the level left. It counts as cell-based. To be noted: human gammaherpesvirus 4. The method, boiled down:
(§1)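 Raji cells at 10^6 cells/mL resuspended in RPMI 1640 + 10% FCS containing 4 mM n-butyric acid, 32 pmol TPA (20 ng/mL in DMSO) and test compound in DMSO. Incubated 48 h at 37 °C. EA-positive cells scored blind, ≥500 cells per assay. Reported as % EBV-EA activation ± SD relative to the TPA-only control (100%).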

Series [2] relates to Raji. Put plainly: Inhibition of 12-O-tetradecanoylphorbol-13-acetate-induced EBV-early antigen activation in human Raji cells assessed as EA induction at 32 nmol relative to 12-O-tetradecanoylphorbol-13-acetate. The arrangement: scale not given: the % may be the effect or the level left. To be noted: human gammaherpesvirus 4. The class given is cell-based. In short, it runs like this: as §1

A short description of series [3]: Inhibition of 12-O-tetradecanoylphorbol-13-acetate-induced EBV-early antigen activation in human Raji cells assessed per 32 pmol TPA. The class given is cell-based, human gammaherpesvirus 4. In short, it runs like this:
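IC50 given as the mol ratio of compound to TPA giving 50% inhibition of EBV-EA activation versus the TPA-only control (32 pmol TPA = 100%). Raji cells were kept in RPMI 1640/10% FCS with 4 mM n-butyric acid and DMSO-dissolved compound at 10–1000 mol ratio, 48 h, 37 °C. EA-positive cells were counted blind, ≥500 per assay.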

The subject of series [4] is Raji. Nature of the series: Inhibition of 12-O-tetradecanoylphorbol-13-acetate-induced EBV-early antigen activation in human Raji cells assessed as EA induction at 3.2 nmol relative to 12-O-tetradecanoylphorbol-13-acetate. It counts as cell-based. The arrangement: scale not given: the % may be the effect or the level left. Conditions: human gammaherpesvirus 4. In short, it runs like this:
as §1

Series [5] can be described thus: Cytotoxicity against human Raji cells assessed as cell viability at 32 nmol after 48 hrs by trypan blue staining method. It counts as cell-based. Conditions: read-out: Activity. In short, it runs like this: (§2)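 Raji cells grown to 10^6 cells/mL, pelleted and resuspended in RPMI 1640 + 10% FCS with 4 mM n-butyric acid, 32 pmol TPA (20 ng/mL) and test compound in DMSO (mol ratio to TPA 10–1000, i.e. 0.32–32 nmol). Incubated 48 h at 37 °C. Viability then counted on a hemocytometer with Trypan Blue. ≥60% survival required for valid EA readings.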

Series [6] is described as follows: Cytotoxicity against human Raji cells assessed as cell viability at 3.2 nmol after 48 hrs by trypan blue staining method. It counts as cell-based. Conditions: read-out: Activity. In short, it runs like this:
as §2

Series [7] deals with Raji. Put plainly: Inhibition of 12-O-tetradecanoylphorbol-13-acetate-induced EBV-early antigen activation in human Raji cells assessed as EA induction at 16 nmol relative to 12-O-tetradecanoylphorbol-13-acetate. It counts as cell-based. The arrangement: scale not given: the % may be the effect or the level left. Conditions: human gammaherpesvirus 4. The method, boiled down:
as §1

Series [8] is described as follows: Cytotoxicity against human Raji cells assessed as cell viability at 0.32 nmol after 48 hrs by trypan blue staining method. It counts as cell-based. Conditions: read-out: Activity. In short, it runs like this: as §2
Series [9] can be described thus: Cytotoxicity against human Raji cells assessed as cell viability at 16 nmol after 48 hrs by trypan blue staining method. The class given is cell-based. Conditions: read-out: Activity. The method, boiled down: as §2

Regarding `CC1=C(/C=C/C(C)=C/C=C/C(C)=C/C=C/C=C(C)/C=C/C=C(C)/C=C/C2=C(C)CCCC2(C)C)C(C)(C)CCC1` [BETA CAROTENE], the Activity with Raji [1] is 100%; in the series on Raji [2], 9.1%. Moreover, the IC50 in [3] is recorded as 400 molar ratio.
On to `COc1c(O)cccc1/C=C/Cc1ccc(O)c(OC)c1OC` [DALBERATIN A], for which the Activity in the series with Raji [4] came to 63.6%; in the series with Raji [7], 18.5%; in the series on Raji [1], 85.1%; in the series with Raji [2], 0%. Besides, the viability at 48 h, 32 nmol in series [5] came to 60%. Further, the viability at 48 h, 3.2 nmol in series [6] was above 80%. In series [3], this molecule yielded an IC50 of 213 molar ratio. Further, the viability at 48 h, 0.32 nmol in series [8] was above 80%. The viability at 48 h, 16 nmol in [9] is above 80%.
As to `COc1ccc(O)c(/C=C/Cc2ccc(O)c(OC)c2OC)c1` [DALBERATIN B], the Activity in the series on Raji [4] turned out to be 68.3%; with Raji [7] it was 31.1%; in the series with Raji [1], 91.7%; in the series on Raji [2], 0%. In addition, in [5], the viability at 48 h, 32 nmol worked out at 70%. Also, the viability at 48 h, 3.2 nmol in series [6] was above 80%. The IC50 in [3] worked out at 303 molar ratio. Moreover, the viability at 48 h, 0.32 nmol in [8] was above 80%. In addition, the viability at 48 h, 16 nmol in [9] was above 80%.
Consider `COc1ccc(C/C=C/c2cccc(O)c2OC)c(OC)c1O` [DALBERATIN C], for which the Activity with Raji [4] amounted to 65%; in the series on Raji [7], 20.9%; in the series on Raji [1], 86.7%; in the series on Raji [2], 0%. The viability at 48 h, 32 nmol in series [5] stood at 60%. Moreover, the viability at 48 h, 3.2 nmol in series [6] was above 80%. In series [3], the IC50 came to 223 molar ratio. Also, in series [8], the viability at 48 h, 0.32 nmol is above 80%. Also, the viability at 48 h, 16 nmol in series [9] is above 80%.
On to `COc1c(O)cccc1/C=C/Cc1ccc(O)c(O)c1OC` [DALBERATIN E], for which the Activity with Raji [4] was determined as 60.3%; in the series on Raji [7], 16.4%; in the series on Raji [1] it was 82%; with Raji [2] it was 0%. Moreover, the viability at 48 h, 32 nmol in series [5] is 70%. The viability at 48 h, 3.2 nmol in [6] is above 80%. Further, in series [3], the IC50 is 209 molar ratio. Further, the viability at 48 h, 0.32 nmol in series [8] was above 80%. Moreover, in [9], the viability at 48 h, 16 nmol is above 80%.

The record behind these values is ChEMBL document CHEMBL1147263, “New cinnamylphenols from Dalbergia species with cancer chemopreventive activity” (J Nat Prod, 2003).
